From ChEMBL document CHEMBL1146500, “Novel caprolactones from a marine streptomycete” (2004)
Values after ≈ are worked out from the molar mass of the structure shown.

How the values were obtained:
Format in all cases: functional
[1] = tested on: Bacillus subtilis; assay: Antimicrobial activity against Bacillus subtilis at 70 ug by agar diffusion test; conditions: read-out: IZ
Summary of the method: (§1)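 Agar diffusion test: 70 µg of sample applied per 9 mm diameter platelet. Read-out is the diameter of the growth-inhibition zone in mm.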

[2] = tested on: Staphylococcus aureus; assay: Antimicrobial activity against […] at 70 ug by agar diffusion test; conditions: read-out: IZ; summary of the method: as §1
[3] = tested on: Streptomyces viridochromogenes; assay: Antimicrobial activity against Streptomyces viridochromogenes at 70 ug by agar diffusion test; conditions: read-out: IZ; summary of the method: as §1
[4] = tested on: Escherichia coli; assay: Antimicrobial activity against Escherichia coli at 70 ug by agar diffusion test; conditions: read-out: IZ; summary of the method: as §1
[5] = tested on: Candida albicans; assay: Antimicrobial activity against Candida albicans at 70 ug by agar diffusion test; conditions: read-out: IZ; summary of the method: as §1
[6] = tested on: Rhizomucor miehei; assay: Antimicrobial activity against Mucor miehei at 70 ug by agar diffusion test; conditions: read-out: IZ; summary of the method: as §1
[7] = tested on: Chlorella vulgaris; assay: Antimicrobial activity against Chlorella vulgaris at 70 ug by agar diffusion test; conditions: read-out: IZ; summary of the method: as §1
[8] = tested on: Chlorella sorokiniana; assay: Antimicrobial activity against Chlorella sorokiniana at 70 ug by agar diffusion test; conditions: read-out: IZ; summary of the method: as §1
[9] = tested on: Desmodesmus subspicatus; assay: Antimicrobial activity against Scenedesmus subspicatus at 70 ug by agar diffusion test; conditions: read-out: IZ; summary of the method: as §1
[10] = tested on: Artemia salina; assay: Antimicrobial activity against Artemia salina at 70 ug by agar diffusion test; conditions: read-out: IZ; summary of the method: as §1
[11] = Cytotoxicity against human HM02 cells
Summary of the method: (§2)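 In vitro growth inhibition of human cancer cell lines was measured following the NCI guidelines. Cell lines: HM02 (gastric adenocarcinoma), HepG2 (hepatocellular carcinoma) and MCF 7 (breast adenocarcinoma).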

[12] = tested on: HepG2; assay: Cytotoxicity against human HepG2 cells; summary of the method: as §2
[13] = tested on: MCF7; assay: Cytotoxicity against human MCF7 cells; summary of the method: as §2
[14] = tested on: HepG2; assay: Cell cycle arrest in human HepG2 cells by accumulation at subG1 phase at 5 ug/mL after 24 hrs by PI staining
Summary of the method: (§3)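 HepG2 cells were exposed for 24 h, trypsinized, and washed in RPMI 1640 with 1% fetal bovine serum. They were stained 15 min at room temperature in the dark in 150 µg/mL propidium iodide, 1% Triton X-100, 1% BSA and 4 mM sodium citrate, pH 7.4. RNase A was then added for 30 min at room temperature. Output is % cells per phase, mean ± SE of three independent experiments, t-test versus control.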

[15] = tested on: HepG2; assay: Cell cycle arrest in human HepG2 cells by accumulation at G1 phase at 5 ug/mL after 24 hrs by PI staining; summary of the method: as §3
[16] = tested on: HepG2; assay: Cell cycle arrest in human HepG2 cells by accumulation at S phase at 5 ug/mL after 24 hrs by PI staining; summary of the method: as §3
[17] = tested on: HepG2; assay: Cell cycle arrest in human HepG2 cells by accumulation at G2/M phase at 5 ug/mL after 24 hrs by PI staining; summary of the method: as §3

| SMILES | zone of inhibition at 70 µg/disc [1] | zone of inhibition at 70 µg/disc [2] | zone of inhibition at 70 µg/disc [3] | zone of inhibition at 70 µg/disc [4] | zone of inhibition at 70 µg/disc [5] | zone of inhibition at 70 µg/disc [6] | zone of inhibition at 70 µg/disc [7] | zone of inhibition at 70 µg/disc [8] | zone of inhibition at 70 µg/disc [9] | zone of inhibition at 70 µg/disc [10] | GI50 [11] | TGI [11] | GI50 [12] | TGI [12] | GI50 [13] | TGI [13] | Activity [14] | Activity [15] | Activity [16] | Activity [17] |
| --- | --- | --- | --- | --- | --- | --- | --- | --- | --- | --- | --- | --- | --- | --- | --- | --- | --- | --- | --- | --- |
| CC(C)CCC[C@H]1CCCCC(=O)O1 | 0 mm | 0 mm | 13 mm | 0 mm | 0 mm | 11 mm | 11 mm | 12 mm | 11 mm | 0 mm | 2.7 µg/mL (≈ 13.6 µM) | 6.1 µg/mL (≈ 30.8 µM) | 2.2 µg/mL (≈ 11.1 µM) | 6.8 µg/mL (≈ 34.3 µM) | 0.11 µg/mL (≈ 0.555 µM) | 4 µg/mL (≈ 20.2 µM) | – | – | – | – |
| CC[C@H](C)CCC[C@H]1CCCCC(=O)O1 | 0 mm | 11 mm | 15 mm | 0 mm | 11 mm | 15 mm | 15 mm | 22 mm | 20 mm | 0 mm | 1.9 µg/mL (≈ 8.95 µM) | 5.6 µg/mL (≈ 26.4 µM) | 1.4 µg/mL (≈ 6.59 µM) | 5.7 µg/mL (≈ 26.8 µM) | 0.12 µg/mL (≈ 0.565 µM) | 2.6 µg/mL (≈ 12.2 µM) | 5.7% | 73.7% | 11% | 9.8% |
